Measurements taken from ChEMBL document CHEMBL1765068, “Role of the side chain stereochemistry in the α-glucosidase inhibitory activity of kotalanol, a potent natural α-glucosidase inhibitor” (Bioorg Med Chem, 2011).

Tests used:
[1] = Inhibition of rat small intestinal maltase after 30 mins
[2] = target: T1, Sucrase-isomaltase, intestinal (Rattus norvegicus, UniProt P23739); assay: Inhibition of rat small intestinal sucrase after 30 mins
How it was run: (§1)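 Enzyme source was rat small-intestinal brush-border membrane vesicles suspended in 0.1 M maleate buffer, pH 6.0. Substrate solutions were maltose 74 mM (maltase), sucrose 74 mM (sucrase) and isomaltose 7.4 mM (isomaltase). Glucose was measured by glucose oxidase. IC50 was read graphically from % inhibition versus log concentration.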

[3] = target: T1, Sucrase-isomaltase, intestinal; assay: Inhibition of rat small intestinal isomaltase after 30 mins
How it was run: as §1

[4] = target: Sucrase-isomaltase, intestinal (Rattus norvegicus) (UniProt P23739); settings: 100 ug/ml
[5] = target: Lysosomal alpha-glucosidase (Rattus norvegicus) (UniProt Q6P7A9); settings: 100 ug/ml
Sequence of Lysosomal alpha-glucosidase (Rattus norvegicus) (Q6P7A9 whole entry): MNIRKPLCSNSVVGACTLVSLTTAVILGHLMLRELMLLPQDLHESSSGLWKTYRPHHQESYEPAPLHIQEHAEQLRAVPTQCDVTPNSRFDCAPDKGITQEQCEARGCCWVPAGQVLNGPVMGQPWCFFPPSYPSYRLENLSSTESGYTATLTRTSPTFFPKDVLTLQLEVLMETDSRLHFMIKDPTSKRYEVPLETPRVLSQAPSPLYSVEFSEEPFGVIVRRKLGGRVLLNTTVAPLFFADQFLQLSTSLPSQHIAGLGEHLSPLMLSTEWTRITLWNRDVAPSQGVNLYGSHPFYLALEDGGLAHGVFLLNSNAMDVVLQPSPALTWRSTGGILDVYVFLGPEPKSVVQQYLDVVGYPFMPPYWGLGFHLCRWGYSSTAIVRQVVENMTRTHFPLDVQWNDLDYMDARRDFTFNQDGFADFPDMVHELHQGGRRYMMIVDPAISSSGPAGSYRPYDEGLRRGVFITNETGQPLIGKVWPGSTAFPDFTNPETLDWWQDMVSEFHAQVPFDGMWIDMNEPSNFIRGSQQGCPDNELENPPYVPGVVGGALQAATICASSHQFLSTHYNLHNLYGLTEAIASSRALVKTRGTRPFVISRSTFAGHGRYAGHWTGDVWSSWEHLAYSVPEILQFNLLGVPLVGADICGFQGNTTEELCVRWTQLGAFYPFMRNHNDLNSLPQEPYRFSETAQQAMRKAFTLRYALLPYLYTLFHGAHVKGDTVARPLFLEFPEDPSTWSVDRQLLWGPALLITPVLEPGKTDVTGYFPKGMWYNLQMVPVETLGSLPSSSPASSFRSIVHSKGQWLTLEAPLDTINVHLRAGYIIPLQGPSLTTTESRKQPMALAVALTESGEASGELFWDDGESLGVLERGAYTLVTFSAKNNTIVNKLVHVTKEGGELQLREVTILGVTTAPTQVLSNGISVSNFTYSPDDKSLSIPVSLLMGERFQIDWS

T1 sequence (P23739 1-1013 limits assumed): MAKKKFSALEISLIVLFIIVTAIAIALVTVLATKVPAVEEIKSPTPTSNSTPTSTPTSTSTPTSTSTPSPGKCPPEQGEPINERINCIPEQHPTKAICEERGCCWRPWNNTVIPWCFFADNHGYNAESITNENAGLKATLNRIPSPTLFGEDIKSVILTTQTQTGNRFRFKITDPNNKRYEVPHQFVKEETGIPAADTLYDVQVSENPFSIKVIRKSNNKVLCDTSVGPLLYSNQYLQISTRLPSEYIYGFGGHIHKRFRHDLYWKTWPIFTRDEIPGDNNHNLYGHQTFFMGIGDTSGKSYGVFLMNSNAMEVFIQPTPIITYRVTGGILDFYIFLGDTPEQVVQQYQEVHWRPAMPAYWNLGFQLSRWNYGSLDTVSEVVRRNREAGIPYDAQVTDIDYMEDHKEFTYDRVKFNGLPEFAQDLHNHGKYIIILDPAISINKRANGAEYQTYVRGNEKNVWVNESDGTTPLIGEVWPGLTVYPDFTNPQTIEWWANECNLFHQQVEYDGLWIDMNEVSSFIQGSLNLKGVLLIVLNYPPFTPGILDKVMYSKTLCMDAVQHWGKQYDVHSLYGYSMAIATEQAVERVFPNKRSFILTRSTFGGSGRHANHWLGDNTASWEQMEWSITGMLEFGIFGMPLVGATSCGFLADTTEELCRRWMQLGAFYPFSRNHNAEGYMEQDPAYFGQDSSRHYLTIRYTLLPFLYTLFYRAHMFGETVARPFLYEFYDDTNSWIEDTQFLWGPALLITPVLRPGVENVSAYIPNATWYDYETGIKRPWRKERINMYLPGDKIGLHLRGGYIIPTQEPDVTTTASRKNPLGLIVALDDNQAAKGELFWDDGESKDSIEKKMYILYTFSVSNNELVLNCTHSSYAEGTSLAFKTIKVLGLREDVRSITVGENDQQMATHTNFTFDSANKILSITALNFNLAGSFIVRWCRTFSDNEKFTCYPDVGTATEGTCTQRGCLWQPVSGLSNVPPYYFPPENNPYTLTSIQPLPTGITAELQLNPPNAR
T1 sequence (P23739 1014-1841 limits assumed): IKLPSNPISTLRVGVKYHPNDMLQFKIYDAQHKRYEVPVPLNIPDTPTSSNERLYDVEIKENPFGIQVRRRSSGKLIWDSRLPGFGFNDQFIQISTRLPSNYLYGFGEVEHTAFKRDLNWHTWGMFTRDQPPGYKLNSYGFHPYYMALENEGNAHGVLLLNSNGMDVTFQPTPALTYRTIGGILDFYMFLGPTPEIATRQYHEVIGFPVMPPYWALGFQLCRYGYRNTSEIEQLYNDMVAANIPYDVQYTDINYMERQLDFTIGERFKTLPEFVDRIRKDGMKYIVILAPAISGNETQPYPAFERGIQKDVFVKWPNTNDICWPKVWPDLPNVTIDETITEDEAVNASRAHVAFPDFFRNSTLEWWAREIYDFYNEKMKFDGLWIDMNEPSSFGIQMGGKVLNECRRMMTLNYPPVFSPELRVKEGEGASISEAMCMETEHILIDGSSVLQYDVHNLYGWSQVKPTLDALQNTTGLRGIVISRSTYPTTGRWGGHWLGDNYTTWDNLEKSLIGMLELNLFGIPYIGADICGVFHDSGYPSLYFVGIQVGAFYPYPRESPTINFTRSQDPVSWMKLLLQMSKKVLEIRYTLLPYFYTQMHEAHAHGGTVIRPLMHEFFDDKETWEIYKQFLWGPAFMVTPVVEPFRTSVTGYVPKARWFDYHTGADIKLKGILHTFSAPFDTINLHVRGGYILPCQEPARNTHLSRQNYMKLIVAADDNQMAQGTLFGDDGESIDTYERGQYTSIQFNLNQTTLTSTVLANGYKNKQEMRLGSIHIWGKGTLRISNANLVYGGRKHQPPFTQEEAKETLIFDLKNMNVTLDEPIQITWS
Sequence of Sucrase-isomaltase, intestinal (Rattus norvegicus) (P23739 1-1013 limits assumed): as the sequence (P23739 1-1013 limits assumed) above
Sequence of Sucrase-isomaltase, intestinal (Rattus norvegicus) (P23739 1014-1841 limits assumed): as the sequence (P23739 1014-1841 limits assumed) above

| Compound | IC50 [1] [µM] | IC50 [2] [µM] | IC50 [3] [µM] | inhibition [4] [%] | inhibition [5] [%] |
| --- | --- | --- | --- | --- | --- |
| O=S(=O)([O-])O[C@@H](CO)[C@H](O)C[S@+]1C[C@@H](O)[C@H](O)[C@H]1CO [SALACINOL] | 5.2 | – | – | – | – |
| O=S(=O)([O-])OC[C@H](O)C[S@+]1C[C@@H](O)[C@H](O)[C@H]1CO [SALAPRINOL] | – | 0.29 | 2.6 | – | – |
| O=S(=O)([O-])O[C@@H]([C@H](O)[C@H](O)[C@@H](O)CO)[C@H](O)C[S+]1C[C@@H](O)[C@H](O)[C@H]1CO (stereo not given in full) [KOTALANOL] | 7.2 | – | – | – | – |
| O=S(=O)([O-])O[C@H]([C@@H](O)[C@@H](O)[C@@H](O)CO)[C@H](O)C[S+]1C[C@@H](O)[C@H](O)[C@H]1CO (stereo not given in full) | – | 23 | 25 | – | – |
| O=S(=O)([O-])O[C@H]([C@@H](O)[C@H](O)[C@@H](O)CO)[C@H](O)C[S+]1C[C@@H](O)[C@H](O)[C@H]1CO (stereo not given in full) | – | > 236 | 8.5 | 28 | 32 |
| O=S(=O)([O-])O[C@H]([C@@H](O)[C@H](O)[C@H](O)CO)[C@H](O)C[S+]1C[C@@H](O)[C@H](O)[C@H]1CO (stereo not given in full) | – | > 236 | 9 | 34 | 45 |
| OCC(CO)N[C@H]1C[C@](O)(CO)[C@@H](O)[C@H](O)[C@H]1O [VOGLIBOSE] | – | 1.2 | – | – | – |
| O=S(=O)([O-])O[C@@H]([C@H](O)[C@@H](O)CO)[C@H](O)C[S@+]1C[C@@H](O)[C@H](O)[C@H]1CO [PONKORANOL] | – | > 100 | – | – | – |
| O=S(=O)([O-])O[C@H]([C@@H](O)[C@@H](O)[C@H](O)CO)[C@H](O)C[S+]1C[C@@H](O)[C@H](O)[C@H]1CO (stereo not given in full) | – | > 236 | 16 | 8 | 25 |
